Published values of several laboratories.
CYP2C8: Cytochrome P450 2C8 (CYP2C8, Homo sapiens, UniProt P10632)
CYP2C9: Cytochrome P450 2C9 (CYP2C9, Homo sapiens, UniProt P11712)
DPP4: Dipeptidyl peptidase 4 (DPP4, Homo sapiens, UniProt P27487)

| SMILES | target | test | test system | conditions | IC50 |
| --- | --- | --- | --- | --- | --- |
| CN(C)c1ncnc2c1ncn2[C@@H]1O[C@H](CCl)[C@@H](NC(=O)[C@H](CSC(c2ccccc2)c2ccccc2)NC(=O)OC(C)(C)C)[C@H]1O | Aminopeptidase N (ANPEP, Homo sapiens, UniProt P15144) | enzyme activity, inhibitor, fluorescence |  |  | > 100 µM |
| Cn1nc2c(=O)n(C3CC3)ncc2c1[C@](N)(c1ccc(C(F)(F)F)c(Cl)c1)C1CC1 | CYP2C8 | enzyme activity, inhibitor | human, liver microsomes | pH 7.4 | 7.4 µM |
| Nc1ncnc2c1ncn2[C@@H]1O[C@H](CO)[C@@H](O)[C@H]1O | SLC22A13 (Homo sapiens, UniProt Q9Y226) | transporter uptake, inhibitor, radiometric |  | oocytes | > 5000 µM |
| Cn1nc2c(=O)n(C3CC3)ccc2c1[C@](O)(c1cnc(C(F)(F)F)c(Cl)c1)C(F)(F)F | CYP2C9 | enzyme activity, inhibitor | human, liver microsomes | pH 7.4 | > 20 µM |
| Cn1c(=O)cc(N2CCC(N)CC2)n(Cc2nc3ccc(Br)cc3c(=O)n2-c2ccc(F)cc2)c1=O | DPP4 | enzyme activity, inhibitor |  |  | 44.4 µM |
| CCCCNC(=O)N[C@H]1CSCc2cc(CSCCNC(=O)CN3CCN(CC(=O)O)CCN(CC(=O)O)CC3)cc(c2)CSC[C@@H](C(=O)O)NC(=O)[C@H](Cc2ccccc2)NC(=O)[C@H](CCC(N)=O)NC(=O)[C@H]([C@@H](C)O)NC(=O)[C@@H]2CCCN2C(=O)[C@@H]2CCCN2C1=O | Prolyl endopeptidase FAP (FAP, Homo sapiens, UniProt Q12884) | ligand displacement, radioligand |  |  | 0.0317 µM |
| Cn1c(=O)cc(N2CCC(N)CC2)n(Cc2nc3ccccc3c(=O)n2-c2cccc(C(F)(F)F)c2)c1=O | DPP4 | enzyme activity, inhibitor |  |  | 58.1 µM |
| CC[C@@](N)(c1cnc(C(F)(F)F)c(Cl)c1)c1c2ncn(C3CC3)c(=O)c2nn1C | CYP2C8 | enzyme activity, inhibitor | human, liver microsomes | pH 7.4 | > 20 µM |
| Cn1c(=O)cc(N2CCC(N)CC2)n(Cc2nc3ccc(Br)cc3c(=O)n2-c2ccc(Br)cc2)c1=O | DPP4 | enzyme activity, inhibitor |  |  | 11.2 µM |
| COc1cc(O)c2c(c1)C(=O)c1cc(C)cc(O)c1C2=O | CYP2C9 | enzyme activity, inhibitor | human, liver microsomes | pH 7.4 | 7.44 µM |
